Here are results for 14 compounds from ChEMBL document CHEMBL3112433, “Synthesis and antimicrobial activities of novel 1,2,4-triazolo [3,4-a] phthalazine derivatives” (2014).

What all share (format): functional
Assay [1] relates to Stenotrophomonas maltophilia. The assay can be described thus: Antimicrobial activity against Stenotrophomonas maltophilia after 24 hrs by broth microdilution method. The procedure, abridged: (§1)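 MICs determined by two-fold broth microdilution following CLSI guidelines (M100-S22), with compound concentrations of […] in the well. Every well except the blank was inoculated with the test bacterium and incubated at 37 °C for 24 h. MIC was taken as the lowest concentration with no visible growth.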

Assay [2] relates to Bacillus subtilis. Put plainly: Antimicrobial activity against Bacillus subtilis after 24 hrs by broth microdilution method. Put shortly:
as §1

Assay [3] deals with Acinetobacter baumannii. The assay can be described thus: Antimicrobial activity against Acinetobacter baumannii after 24 hrs by broth microdilution method. The procedure, abridged: as §1
The subject of assay [4] is Escherichia coli. The assay can be described thus: Antimicrobial activity against Escherichia coli after 24 hrs by broth microdilution method. The procedure, abridged: as §1
In assay [5] the test system is Staphylococcus aureus. Put plainly: Antimicrobial activity against Staphylococcus aureus after 24 hrs by broth microdilution method. The procedure, abridged: as §1
Assay [6] has as its system Candida albicans. Put plainly: Antimicrobial activity against Candida albicans after 24 hrs by broth microdilution method.

Converted amounts (≈) assume the structure as drawn.

As for `C[C@H]1COc2c(N3CCN(C)CC3)c(F)cc3c(=O)c(C(=O)O)cn1c23.C[C@H]1COc2c(N3CCN(C)CC3)c(F)cc3c(=O)c(C(=O)O)cn1c23.O` [LEVOFLOXACIN], the MIC in assay [1] was determined as 0.5 µg/mL; in assay [2], 1 µg/mL; in assay [3] it was 0.25 µg/mL; in assay [4], 0.25 µg/mL; in assay [5] it was 0.5 µg/mL.

For the compound `Cc1nnc2c3ccccc3c(N3CC(C)CC(C)C3)nn12` (stereo not drawn), the MIC in assay [1] is above 128 µg/mL; in assay [2], 64 µg/mL (≈ 217 µM); in assay [3] it was above 128 µg/mL; in assay [4], above 128 µg/mL; in assay [5], 32 µg/mL (≈ 108 µM); in assay [6] it was above 128 µg/mL.

Consider `COc1ccc(Nc2nn3cnnc3c3ccccc23)cc1`, for which the MIC in assay [1] is above 128 µg/mL; in assay [2], above 128 µg/mL; in assay [3], above 128 µg/mL; in assay [4] it was above 128 µg/mL; in assay [5], 128 µg/mL (≈ 439 µM); in assay [6], above 128 µg/mL.

In the case of `c1ccc2c(c1)c(N1CCNCC1)nn1cnnc21`, the minimal inhibitory concentration (MIC) in assay [1], in assay [2], in assay [3], in assay [4], in assay [5] and in assay [6] was above 128 µg/mL in each case.

With `Fc1ccc(Nc2nn3c(-c4ccccc4)nnc3c3ccccc23)cc1`, the MIC in assay [1] is above 128 µg/mL; in assay [2], above 128 µg/mL; in assay [3], above 128 µg/mL; in assay [4] it was above 128 µg/mL; in assay [5] it was 16 µg/mL (≈ 45 µM); in assay [6] it was above 128 µg/mL.

With `COc1ccc(Nc2nn3c(C)nnc3c3ccccc23)cc1`, the MIC in assay [1] was above 128 µg/mL; in assay [2] it was above 128 µg/mL; in assay [3], above 128 µg/mL; in assay [4], above 128 µg/mL; in assay [5], 16 µg/mL (≈ 52.4 µM); in assay [6], above 128 µg/mL.

Consider `Cc1ccc(Nc2nn3c(-c4ccccc4)nnc3c3ccccc23)cc1`, for which the MIC in assay [1] is above 128 µg/mL; in assay [2] it was above 128 µg/mL; in assay [3] it was above 128 µg/mL; in assay [4] it was above 128 µg/mL; in assay [5], 32 µg/mL (≈ 91.1 µM); in assay [6], above 128 µg/mL.

As for `Clc1ccc(Nc2nn3cnnc3c3ccccc23)cc1`, the MIC is above 128 µg/mL in assay [1]; above 128 µg/mL in assay [2]; above 128 µg/mL in assay [3]; above 128 µg/mL in assay [4]; 32 µg/mL (≈ 108 µM) in assay [5]; above 128 µg/mL in assay [6].

For `Cc1nnc2c3ccccc3c(Nc3ccccc3Cl)nn12`, the minimum inhibitory concentration (MIC) in assay [1] was above 128 µg/mL; in assay [2], above 128 µg/mL; in assay [3] it was above 128 µg/mL; in assay [4], above 128 µg/mL; in assay [5] it was 32 µg/mL (≈ 103 µM); in assay [6], above 128 µg/mL.

`Fc1ccc(Nc2nn3cnnc3c3ccccc23)cc1`: the MIC in assay [1] was above 128 µg/mL; in assay [2], above 128 µg/mL; in assay [3], above 128 µg/mL; in assay [4] it was above 128 µg/mL; in assay [5] it was 64 µg/mL (≈ 229 µM); in assay [6] it was above 128 µg/mL.

In assay [6], `OC(Cn1cncn1)(Cn1cncn1)c1ccc(F)cc1F` [FLUCONAZOLE] gave an MIC of 1 µg/mL (≈ 3.27 µM).

With `c1ccc(-c2nnc3c4ccccc4c(N4CCNCC4)nn23)cc1`, the MIC is 32 µg/mL (≈ 96.9 µM) in assay [1]; 64 µg/mL (≈ 194 µM) in assay [2]; 64 µg/mL (≈ 194 µM) in assay [3]; 128 µg/mL (≈ 387 µM) in assay [4]; 32 µg/mL (≈ 96.9 µM) in assay [5]; 32 µg/mL (≈ 96.9 µM) in assay [6].

Turning to `Cc1ccc(Nc2nn3c(C)nnc3c3ccccc23)cc1`, the MIC is above 128 µg/mL in assay [1]; above 128 µg/mL in assay [2]; above 128 µg/mL in assay [3]; above 128 µg/mL in assay [4]; 64 µg/mL (≈ 221 µM) in assay [5]; above 128 µg/mL in assay [6].

For the compound `Cc1ccc(Nc2nn3cnnc3c3ccccc23)cc1`, the MIC in assay [1] was above 128 µg/mL; in assay [2], above 128 µg/mL; in assay [3], above 128 µg/mL; in assay [4], above 128 µg/mL; in assay [5], 32 µg/mL (≈ 116 µM); in assay [6], above 128 µg/mL.
